From EPA's CvTdb concentration-time database

Key:
Mouse [1] = assay: concentration in plasma after dosing; details: 3 h; dosed: 2-Hydroxy-4-methoxybenzophenone; 50 mg/kg; iv; Female; B6C3F1
Mouse [2] = assay: concentration in plasma after dosing; details: 10 min; dosed: 2-Hydroxy-4-methoxybenzophenone; 500 mg/kg; oral; Female; B6C3F1
Mouse [3] = assay: concentration in plasma after dosing; details: dosed: 2-Hydroxy-4-methoxybenzophenone, 100 mg/kg, oral, Male, B6C3F1
Rat [4] = assay: concentration in plasma after dosing; details: 2 min; dosed: Nitrite; 40 mg/kg; oral; Female; F344
Rat [5] = assay: concentration in plasma after dosing; details: dosed: Nitrite, 20 mg/kg, iv, Male, F344
Rat [6] = assay: concentration in plasma after dosing; details: dosed: Nitrite, 80 mg/kg, oral, Female, F344
Rat [7] = assay: concentration in plasma after dosing; details: dosed: Fluorotelomer alcohol 8+2, 12 mg/kg, oral, Male, Harlan Sprague Dawley
Rat [8] = assay: concentration in kidney after dosing; details: 12 h; dosed: Fluorotelomer alcohol 8+2; 24 mg/kg; oral; Male; Harlan Sprague Dawley
Rat [9] = assay: concentration in kidney after dosing; details: 3 h; dosed: Potassium Perfluorobutane Sulfonate; 20 mg/kg; oral; Male; Harlan Sprague Dawley
Rat [10] = assay: concentration in plasma after dosing; details: 1.5 h; dosed: Potassium Perfluorobutane Sulfonate; 4 mg/kg; oral; Male; Harlan Sprague Dawley
rat [11] = details: dosed: benzo[a]pyrene, 1 mg/kg, iv, male, Sprague Dawley
monkey = assay: concentration in blood after dosing; details: dosed: methanol, inhalation, duration: 6 hr, male, Macaca mulatta
In short: (§1)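 A PubMed search, classifier screening and manual review identified published in vivo toxicokinetic studies, which together with two structured collections supplied concentration-versus-time and amount-versus-time points. Points were mostly digitised from plot screenshots with WebPlotDigitizer, otherwise copied from tables. Dose, route, subject details and medium were hand-curated from each paper, and sampling and analytical methods are those of the sources, often unreported.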

rat [12] = assay: amount in expired air after dosing (umol); details: dosed: methanol, 100 mg/kg, iv, male, CDF(F344)/CrlBR
human = assay: concentration in blood after dosing
In short: as §1

COc1ccc(C(=O)c2ccccc2)c(O)c1 [2-Hydroxy-4-methoxybenzophenone]
Details	concentration in plasma [ng/mL]
Mouse [1]	134
Mouse [2]	687

Mouse [3]
Details	concentration in plasma [ng/mL]
0.25 h	64.6
2 h	21.1
2.5 min	26.8
3 h	20
10 min	39.6

O=N[O-] [Nitrite]
Details	concentration in plasma [ng/mL]
Rat [4]	7300

concentration in plasma [ng/mL]
Details	0.75 h	1 h	2 h	2 min
Rat [5]	4400	–	–	9000
Rat [6]	–	11200	12200	–

O=C(O)C(F)(F)C(F)(F)C(F)(F)C(F)(F)C(F)(F)C(F)(F)C(F)(F)F [Perfluorooctanoic acid]
Rat [7]
Details	concentration in plasma [ng/mL]
0.25 h	204
6 h	438

Details	concentration in kidney [ng/g]
Rat [8]	581

O=S(=O)([O-])C(F)(F)C(F)(F)C(F)(F)C(F)(F)F.[K+] [Potassium Perfluorobutane Sulfonate]
Details	concentration in kidney [ng/g]	concentration in plasma [ng/mL]
Rat [9]	20700	–
Rat [10]	–	12600

c1ccc2c(c1)cc1ccc3cccc4ccc2c1c34 [benzo[a]pyrene]
rat [11]
Details	amount in bile after dosing [ng]
1.003 h	7.16
3.009 h	20.1
5.994 h	22.9
24 h	26.4

CO [methanol]
monkey
Details	concentration in blood [ng/mL]
0.5142 h, 2000 ppm	54500
0.5644 h, 1200 ppm	35700
1.044 h, 1200 ppm	31200
1.066 h, 2000 ppm	52700
1.558 h, 1200 ppm	31400
1.603 h, 2000 ppm	47700
2.036 h, 1200 ppm	27700
2.065 h, 2000 ppm	39000
3.014 h, 1200 ppm	21100
3.019 h, 2000 ppm	40300
4.525 h, 1200 ppm	14300
4.556 h, 2000 ppm	24100
6.067 h, 2000 ppm	16300
6.073 h, 1200 ppm	10300
8.074 h, 2000 ppm	9200
8.076 h, 1200 ppm	7660
10 h, 1200 ppm	7870
10.06 h, 2000 ppm	7580
97 s, 1200 ppm	38600
101 s, 2000 ppm	65800

rat [12]
Details	amount in expired air
0.5482 h	3.95
1.003 h	4.75
1.458 h	5.56
1.963 h	7.78
2.999 h	10.5
4.439 h	14.9
5.98 h	17.6
8.026 h	18.8
10.01 h	19.4
12.02 h	20.1
15.07 h	19.5

CC(C)(C)O [tert-butyl alcohol]
human, inhalation, duration: 4 hr
Details	concentration in blood [nM]
1.944 h, dosed: methyl tert-butyl ether, 4.5 ppm	1930
1.995 h, dosed: methyl tert-butyl ether, 38.7 ppm	22200
2.028 h, dosed: ethyl tert-butyl ether, 40.6 ppm	12800
2.045 h, dosed: ethyl tert-butyl ether, 4.5 ppm	1690
3.934 h, dosed: methyl tert-butyl ether, 4.5 ppm	1730
3.985 h, dosed: methyl tert-butyl ether, 38.7 ppm	17800
4.023 h, dosed: ethyl tert-butyl ether, 4.5 ppm	1620
4.023 h, dosed: ethyl tert-butyl ether, 40.6 ppm	11000
5.95 h, dosed: methyl tert-butyl ether, 4.5 ppm	1580
6.001 h, dosed: methyl tert-butyl ether, 38.7 ppm	12500
6.034 h, dosed: ethyl tert-butyl ether, 4.5 ppm	1170
6.034 h, dosed: ethyl tert-butyl ether, 40.6 ppm	9280
7.952 h, dosed: methyl tert-butyl ether, 4.5 ppm	917
7.96 h, dosed: ethyl tert-butyl ether, 4.5 ppm	1100
7.977 h, dosed: ethyl tert-butyl ether, 40.6 ppm	8400
8.017 h, dosed: methyl tert-butyl ether, 38.7 ppm	10000
9.972 h, dosed: ethyl tert-butyl ether, 4.5 ppm	771
9.972 h, dosed: ethyl tert-butyl ether, 40.6 ppm	6190
10.03 h, dosed: methyl tert-butyl ether, 38.7 ppm	8310
11.93 h, dosed: ethyl tert-butyl ether, 4.5 ppm	905
11.98 h, dosed: ethyl tert-butyl ether, 40.6 ppm	5880
12.05 h, dosed: methyl tert-butyl ether, 38.7 ppm	5730
18 s, dosed: methyl tert-butyl ether, 4.5 ppm	2660
20 s, dosed: methyl tert-butyl ether, 38.7 ppm	21800
23.91 h, dosed: ethyl tert-butyl ether, 40.6 ppm	2670
23.99 h, dosed: methyl tert-butyl ether, 38.7 ppm	1140
61 s, dosed: ethyl tert-butyl ether, 4.5 ppm	1870
61 s, dosed: ethyl tert-butyl ether, 40.6 ppm	14300

human, dosed: methyl tert-butyl ether, oral
Details	concentration in blood [nM]
0.9669 h, 5 mg	463
1.015 h, 15 mg	1880
1.979 h, 15 mg	1700
1.982 h, 5 mg	430
2.968 h, 15 mg	1580
2.972 h, 5 mg	391
3.958 h, 15 mg	1510
3.961 h, 5 mg	370
5.915 h, 5 mg	318
5.962 h, 15 mg	1230
7.92 h, 5 mg	290
7.966 h, 15 mg	983
9.925 h, 5 mg	236
9.97 h, 15 mg	937
11.95 h, 15 mg	806
12.01 h, 5 mg	199
23.95 h, 15 mg	268
23.99 h, 5 mg	53.5
